Assay results published in ChEMBL document CHEMBL5096186, “Design, Synthesis, and Biological Evaluation of Novel Pyrimido[4,5-b]indole Derivatives Against Gram-Negative Multidrug-Resistant Pathogens” (J Med Chem, 2021).
≈ marks a conversion by molar mass, not a printed value. Values belong to the compound of their own block, whether it stands above or below them.

Tests used:
Escherichia coli [1] = assay: Antibacterial activity against Escherichia coli ATCC 35218 strains 15 1 to 3 assessed as reduction in bacterial growth incubated for 18 to 20 hrs by CLSI based microdilution method; format: functional; settings: time 18-20 hrs
How it was run: (§1)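 CLSI broth microdilution. Compounds in DMSO (levofloxacin and meropenem in water), serial twofold dilutions in broth, 64 to 0.008 μg/mL. […] Results reported as MIC ranges across strains.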

Escherichia coli [2] = assay: Antibacterial activity against ESBL-producing Escherichia coli ATCC 35218 strains 15 1 to 3 assessed as reduction in bacterial growth incubated for 18 to 20 hrs by CLSI based microdilution method; format: functional; settings: time 18-20 hrs; how it was run: as §1
Pseudomonas aeruginosa [3] = assay: Antibacterial activity against multidrug resistant Pseudomonas aeruginosa strains 15 1 to 3 assessed as reduction in bacterial growth incubated for 18 to 20 hrs by CLSI based microdilution method; format: functional; settings: time 18-20 hrs
How it was run: (§2)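 Broth microdilution per CLSI. Compounds dissolved in DMSO (levofloxacin and meropenem in water) as 64 μg/mL stock, then serial twofold dilutions in broth giving 64 to 0.008 μg/mL. […] Clinical isolates tested as several strains per group; racemic GP-1 served as positive control; values given as MIC ranges.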

[4] = tested on: Staphylococcus epidermidis; assay: Antibacterial activity against methicillin-sensitive Staphylococcus epidermidis strains 15 1 to 4 assessed as reduction in bacterial growth incubated for 18 to 20 hrs by CLSI based microdilution method; format: functional; settings: time 18-20 hrs; how it was run: as §2
Staphylococcus aureus [5] = assay: Antibacterial activity against methicillin-sensitive Staphylococcus aureus strains 15 1 to 4 assessed as reduction in bacterial growth incubated for 18 to 20 hrs by CLSI based microdilution method; format: functional; settings: time 18-20 hrs; how it was run: as §2
Staphylococcus aureus [6] = assay: Antibacterial activity against methicillin-resistant Staphylococcus aureus strains 15 1 to 4 assessed as reduction in bacterial growth incubated for 18 to 20 hrs by CLSI based microdilution method; format: functional; settings: time 18-20 hrs; how it was run: as §2
[7] = Metabolic stability in human liver microsome assessed as metabolic bioavailability at 0.1 uM in presence of NADPH incubated upto 60 mins by LC-MS/MS analysis; format: ADME; settings: liver microsomes
How it was run: (§3)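 Compound at 0.1 μM final, in 0.01% DMSO with 0.005% BSA. Incubated with rat or human liver microsomes at 0.33 mg/mL in 0.1 M Tris-HCl, pH 7.4, with 5 mM MgCl₂ and 1 mM NADPH, at 37 °C. Samples at 0, 7, 17, 30 and 60 min quenched with cold methanol and analysed by LC-MS/MS. Half-life, Cl_int and MF% derived as previously described.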

[8] = Metabolic stability in rat liver microsome assessed as metabolic bioavailability at 0.1 uM in presence of NADPH incubated upto 60 mins by LC-MS/MS analysis; format: ADME; settings: liver microsomes; how it was run: as §3
[9] = Metabolic stability in rat liver microsome assessed as intrinsic clearance at 0.1 uM in presence of NADPH incubated upto 60 mins by LC-MS/MS analysis; format: ADME; settings: microsomes, 1 h; how it was run: as §3
[10] = Metabolic stability in human liver microsome assessed as intrinsic clearance at 0.1 uM in presence of NADPH incubated upto 60 mins by LC-MS/MS analysis; format: ADME; settings: microsomes, 1 h; how it was run: as §3
[11] = Metabolic stability in human liver microsome assessed as elimination half life at 0.1 uM in presence of NADPH incubated upto 60 mins by LC-MS/MS analysis; format: ADME; settings: liver microsomes, read-out: beta t1/2; how it was run: as §3
[12] = Metabolic stability in rat liver microsome assessed as elimination half life at 0.1 uM in presence of NADPH incubated upto 60 mins by LC-MS/MS analysis; format: ADME; settings: liver microsomes, read-out: beta t1/2; how it was run: as §3
[13] = target: Voltage-gated inwardly rectifying potassium channel KCNH2 (Homo sapiens, UniProt Q12809); assay: Inhibition of hERG potassium channel assessed as […] at -80 mV holding potential incubated for 120 seconds by whole cell-automated voltage clamp analysis assay; format: toxicity
Sequence of Voltage-gated inwardly rectifying potassium channel KCNH2 (Q12809 whole entry): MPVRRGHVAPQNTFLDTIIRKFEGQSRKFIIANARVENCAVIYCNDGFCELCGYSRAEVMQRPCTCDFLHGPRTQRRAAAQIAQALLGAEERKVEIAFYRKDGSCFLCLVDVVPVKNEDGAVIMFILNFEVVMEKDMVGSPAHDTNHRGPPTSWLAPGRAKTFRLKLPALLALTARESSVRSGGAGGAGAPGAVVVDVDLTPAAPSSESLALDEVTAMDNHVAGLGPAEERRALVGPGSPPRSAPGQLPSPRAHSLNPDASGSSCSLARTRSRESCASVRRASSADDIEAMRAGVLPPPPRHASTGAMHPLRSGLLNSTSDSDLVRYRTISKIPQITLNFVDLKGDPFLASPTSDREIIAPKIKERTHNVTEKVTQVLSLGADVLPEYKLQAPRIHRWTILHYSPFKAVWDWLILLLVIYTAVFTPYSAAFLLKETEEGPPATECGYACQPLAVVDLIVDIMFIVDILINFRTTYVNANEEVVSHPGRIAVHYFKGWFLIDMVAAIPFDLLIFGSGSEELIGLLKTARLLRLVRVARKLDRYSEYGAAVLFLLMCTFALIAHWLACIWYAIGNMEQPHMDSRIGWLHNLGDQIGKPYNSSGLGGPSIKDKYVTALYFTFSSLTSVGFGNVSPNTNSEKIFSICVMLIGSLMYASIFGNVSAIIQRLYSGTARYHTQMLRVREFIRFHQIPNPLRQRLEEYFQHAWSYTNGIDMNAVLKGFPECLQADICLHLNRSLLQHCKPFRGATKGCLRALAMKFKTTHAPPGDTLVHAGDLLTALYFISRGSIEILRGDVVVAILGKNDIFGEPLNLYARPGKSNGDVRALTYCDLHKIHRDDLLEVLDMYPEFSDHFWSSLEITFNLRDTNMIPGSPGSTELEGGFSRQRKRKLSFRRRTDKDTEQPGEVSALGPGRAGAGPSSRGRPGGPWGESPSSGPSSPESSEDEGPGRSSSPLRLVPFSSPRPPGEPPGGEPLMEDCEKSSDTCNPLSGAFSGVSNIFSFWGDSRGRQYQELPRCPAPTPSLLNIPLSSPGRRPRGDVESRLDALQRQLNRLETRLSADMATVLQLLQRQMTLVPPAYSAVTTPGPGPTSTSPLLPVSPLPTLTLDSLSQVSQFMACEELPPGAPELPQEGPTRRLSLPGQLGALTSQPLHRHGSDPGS
How it was run: (§4)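 Automated whole-cell patch clamp, holding potential −80 mV. Voltage protocol applied every 20 s. Baseline set with external solution containing 0.1% DMSO and stabilised 3 min. Compound applied until steady state, at least 3 min, then washout. Maximum tested concentration 40 μM, or 3 μM for cisapride as positive control.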

[14] = target: hERG (KCNH2) potassium channel (Homo sapiens, UniProt Q12809); assay: Inhibition of hERG potassium channel assessed as maximum inhibition rate at 40 uM at -80 mV holding potential incubated for 120 seconds by whole cell-automated voltage clamp analysis assay relative to control; format: toxicity; settings: time 120 sec; how it was run: as §4
Sequence of hERG (KCNH2) potassium channel (Q12809 whole entry): as above

Klebsiella pneumoniae [15] = assay: Antibacterial activity agains wild type Klebsiella pneumoniae ATCC BAA-2470 assessed as reduction in bacterial growth incubated for 18 to 20 hrs by CLSI based microdilution method; format: functional; settings: time 18-20 hrs; how it was run: as §2
Escherichia coli [16] = assay: Antibacterial activity against multidrug resistant wild type Escherichia coli NCTC 13353 assessed as reduction in bacterial growth incubated for 18 to 20 hrs by CLSI based microdilution method; format: functional; settings: time 18-20 hrs; how it was run: as §2
Pseudomonas aeruginosa [17] = assay: Antibacterial activity against wild type Pseudomonas aeruginosa ATCC 27853 assessed as reduction in bacterial growth incubated for 18 to 20 hrs by CLSI based microdilution method; format: functional; settings: time 18-20 hrs; how it was run: as §1
Klebsiella pneumoniae [18] = assay: Antibacterial activity agains wild type Klebsiella pneumoniae ATCC BAA-1705 assessed as reduction in bacterial growth incubated for 18 to 20 hrs by CLSI based microdilution method; format: functional; settings: time 18-20 hrs; how it was run: as §1
Acinetobacter baumannii [19] = assay: Antibacterial activity against wild type Acinetobacter baumannii NCTC 13304 assessed as reduction in bacterial growth incubated for 18 to 20 hrs by CLSI based microdilution method; format: functional; settings: time 18-20 hrs; how it was run: as §2
Klebsiella pneumoniae [20] = assay: Antibacterial activity against KPC2-producing multidrug resistant Klebsiella pneumoniae assessed as reduction in bacterial growth incubated for 18 to 20 hrs by CLSI based microdilution method; format: functional; settings: time 18-20 hrs; how it was run: as §2
Escherichia coli [21] = assay: Antibacterial activity against ESBL-producing multidrug resistant Escherichia coli assessed as reduction in bacterial growth incubated for 18 to 20 hrs by CLSI based microdilution method; format: functional; settings: time 18-20 hrs; how it was run: as §2
Escherichia coli [22] = assay: Antibacterial activity against multidrug resistant wild type Escherichia coli ATCC BAA-2340 assessed as reduction in bacterial growth incubated for 18 to 20 hrs by CLSI based microdilution method; format: functional; settings: time 18-20 hrs; how it was run: as §2
Acinetobacter baumannii [23] = assay: Antibacterial activity agains OXA23-producing multidrug resistant Acinetobacter baumannii assessed as reduction in bacterial growth incubated for 18 to 20 hrs by CLSI based microdilution method; format: functional; settings: time 18-20 hrs; how it was run: as §2
Pseudomonas aeruginosa [24] = assay: Antibacterial activity against IMP4-producing multidrug resistant Pseudomonas aeruginosa assessed as reduction in bacterial growth incubated for 18 to 20 hrs by CLSI based microdilution method; format: functional; settings: time 18-20 hrs; how it was run: as §2

MIC (Escherichia coli [1]): 0.25 µg/mL (≈ 0.527 µM) | MIC (Escherichia coli [2]): 0.25 µg/mL (≈ 0.527 µM)
Compound: CCC(CO)=C1CN(c2nc(Oc3cnc4ccnn4c3)nc3[nH]c4c(NC)cc(F)cc4c23)C1

Compound: CNc1cc(F)cc2c1[nH]c1nc(Oc3cnc(C)nc3)nc(N3CC(=C(Br)CN)C3)c12
MIC (Pseudomonas aeruginosa [3]): 2 µg/mL (≈ 4.01 µM) | MIC [4]: < 0.008 µg/mL | MIC (Escherichia coli [1]): 0.015 µg/mL (≈ 0.03 µM) | MIC (Staphylococcus aureus [5]): < 0.008 µg/mL | MIC (Escherichia coli [2]): 0.06 µg/mL (≈ 0.12 µM)

Compound: CCC(CN)=C1CN(c2nc(NS(C)(=O)=O)nc3[nH]c4c(NC)cc(F)cc4c23)C1
MIC (Pseudomonas aeruginosa [3]): > 16 µg/mL | MIC [4]: > 16 µg/mL | MIC (Escherichia coli [1]): > 16 µg/mL | MIC (Staphylococcus aureus [5]): > 16 µg/mL | MIC (Escherichia coli [2]): > 16 µg/mL

Compound: CNc1cc(F)cc2c1[nH]c1nc(Oc3cnc(C)nc3)nc(N3CC(=C(CO)C(C)C)C3)c12
MIC (Pseudomonas aeruginosa [3]): ≥ 64 µg/mL | MIC [4]: < 0.03 µg/mL | MIC (Escherichia coli [1]): 0.125 µg/mL (≈ 0.27 µM) | MIC (Staphylococcus aureus [6]): < 0.03 µg/mL | MIC (Staphylococcus aureus [5]): < 0.008 µg/mL | MIC (Escherichia coli [2]): 0.5 µg/mL (≈ 1.08 µM)

Compound: CCC(CO)=C1CN(c2nc(Oc3cnc(C)nc3)nc3[nH]c4c(NC)cc(F)cc4c23)C1
Fh at 1 h, 0.1 µM [7]: 27.6% | MIC (Pseudomonas aeruginosa [3]): ≥ 64 µg/mL | MIC [4]: < 0.008 µg/mL | Fh at 1 h, 0.1 µM [8]: 14.8% | MIC (Escherichia coli [1]): 0.25 µg/mL (≈ 0.556 µM) | MIC (Staphylococcus aureus [5]): < 0.008 µg/mL | CLH [9]: 256.1 mL/min/g | CLH [10]: 51.4 mL/min/g | MIC (Escherichia coli [2]): 0.25 µg/mL (≈ 0.556 µM) | half-life at 0.1 µM [11]: 1.27 h | half-life at 0.1 µM [12]: 0.76 h

Compound: CCC(CN)=C1CN(c2nc(Sc3cnc(C)nc3)nc3[nH]c4c(NC)cc(F)cc4c23)C1
MIC (Pseudomonas aeruginosa [3]): > 16 µg/mL | MIC [4]: < 0.008 µg/mL | MIC (Escherichia coli [1]): 0.5 µg/mL (≈ 1.08 µM) | MIC (Staphylococcus aureus [6]): < 0.008 µg/mL | MIC (Staphylococcus aureus [5]): 0.008 µg/mL (≈ 0.0172 µM) | MIC (Escherichia coli [2]): 1 µg/mL (≈ 2.15 µM)

Compound: CCC(CN)=C1CN(c2nc(Oc3cnc(C4CC4)nc3)nc3[nH]c4c(NC)cc(F)cc4c23)C1
MIC (Pseudomonas aeruginosa [3]): 0.5 µg/mL (≈ 1.05 µM) | IC50 [13]: 23.4 µM | MIC [4]: < 0.008 µg/mL | inhibition at 2 min, 40 µM [14]: 62% | MIC (Escherichia coli [1]): 0.015 µg/mL (≈ 0.0316 µM) | MIC (Staphylococcus aureus [5]): < 0.008 µg/mL | MIC (Escherichia coli [2]): 0.03 µg/mL (≈ 0.0632 µM)

MIC (Escherichia coli [1]): > 64 µg/mL | MIC (Escherichia coli [2]): > 64 µg/mL
Compound: CCC(CO)=C1CN(c2nc(C(=O)Nc3cnc(C)nc3)nc3[nH]c4c(NC)cc(F)cc4c23)C1

Compound: CNc1cc(F)cc2c1[nH]c1nc(Oc3cnc(C)nc3)nc(N3CC(=C(Cl)CN)C3)c12
MIC (Pseudomonas aeruginosa [3]): 8 µg/mL (≈ 17.6 µM) | IC50 [13]: > 40 µM | MIC [4]: < 0.008 µg/mL | inhibition at 2 min, 40 µM [14]: 34.3% | MIC (Escherichia coli [1]): 0.25 µg/mL (≈ 0.55 µM) | MIC (Staphylococcus aureus [5]): < 0.008 µg/mL | MIC (Escherichia coli [2]): 1 µg/mL (≈ 2.2 µM)

Compound: CC(C)(O/N=C(\C(=O)N[C@@H]1C(=O)N2C(C(=O)[O-])=C(C[N+]3(CCNC(=O)c4ccc(O)c(O)c4Cl)CCCC3)CS[C@H]12)c1csc(N)n1)C(=O)O [CEFIDEROCOL]
MIC (Klebsiella pneumoniae [15]): > 64 µg/mL | MIC (Escherichia coli [16]): 4 µg/mL (≈ 5.32 µM) | MIC (Pseudomonas aeruginosa [17]): 4 µg/mL (≈ 5.32 µM) | MIC (Klebsiella pneumoniae [18]): 32 µg/mL (≈ 42.5 µM) | MIC (Acinetobacter baumannii [19]): 2 µg/mL (≈ 2.66 µM) | MIC (Klebsiella pneumoniae [20]): 2 µg/mL (≈ 2.66 µM) | MIC (Escherichia coli [21]): 0.25 µg/mL (≈ 0.332 µM) | MIC (Escherichia coli [22]): 4 µg/mL (≈ 5.32 µM) | MIC (Acinetobacter baumannii [23]): 2 µg/mL (≈ 2.66 µM) | MIC (Pseudomonas aeruginosa [24]): 1 µg/mL (≈ 1.33 µM)

Compound: CNc1cc(F)cc2c1[nH]c1nc(Oc3cnc(C)nc3)nc(N3CC(=C(C)CO)C3)c12
MIC (Pseudomonas aeruginosa [3]): > 64 µg/mL | MIC [4]: < 0.03 µg/mL | MIC (Escherichia coli [1]): 0.25 µg/mL (≈ 0.574 µM) | MIC (Staphylococcus aureus [5]): < 0.03 µg/mL | MIC (Escherichia coli [2]): > 64 µg/mL

Compound: [2H]C([2H])([2H])Nc1cc(F)cc2c1[nH]c1nc(Oc3cnc(C)nc3)nc(N3CC(=C(CC)CN)C3)c12
Fh at 1 h, 0.1 µM [7]: 49.6% | MIC (Klebsiella pneumoniae [15]): 2 µg/mL (≈ 4.43 µM) | MIC (Escherichia coli [16]): 0.125 µg/mL (≈ 0.277 µM) | MIC (Pseudomonas aeruginosa [17]): 2 µg/mL (≈ 4.43 µM) | Fh at 1 h, 0.1 µM [8]: 41% | MIC (Klebsiella pneumoniae [18]): 4 µg/mL (≈ 8.86 µM) | MIC (Acinetobacter baumannii [19]): 0.25 µg/mL (≈ 0.554 µM) | CLH [9]: 63.9 mL/min/g | MIC (Klebsiella pneumoniae [20]): 1 µg/mL (≈ 2.21 µM) | MIC (Escherichia coli [21]): 0.5 µg/mL (≈ 1.11 µM) | CLH [10]: 20 mL/min/g | MIC (Escherichia coli [22]): 0.25 µg/mL (≈ 0.554 µM) | half-life at 0.1 µM [11]: 1.75 h | MIC (Acinetobacter baumannii [23]): 0.25 µg/mL (≈ 0.554 µM) | half-life at 0.1 µM [12]: 0.548 h | MIC (Pseudomonas aeruginosa [24]): 4 µg/mL (≈ 8.86 µM)
